{"source": "the RNAGym collection of RNA variant scans (doi:10.1002/anie.201605470)", "parents": {"B1": {"name": "Osa-1-4 twister ribozyme (parent)", "chain": "CCGCCUAACACUGCCAAUGCCGGUCCCAAGCCCGGAUAAAAGUGGAGGGGGCGG"}}, "data": [{"variants_of": "B1", "assay": "self-cleavage, relative activity (ratio to wild type); higher = more cleavage; co-transcriptional", "outline": "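A DNA template encoding a 54-nucleotide twister ribozyme from Oryza sativa was made so that each of the 48 positions downstream of the cleavage site carried 97 % wild-type base and 1 % of each other base. Transcription in vitro ran for 2 h at 37 °C, during which the ribozyme could cleave itself. Reverse transcription used a template-switching oligonucleotide, and the products were PCR-amplified and deep-sequenced. Each read was scored as cleaved or uncleaved by whether upstream sequence was present, and relative activity is the fraction cleaved normalised to wild type.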", "values": [{"variant": "G34A U37G", "self-cleavage": 0.88}, {"variant": "G34A U37C", "self-cleavage": 0.89}, {"variant": "G34A U37A", "self-cleavage": 0.88}, {"variant": "G34C U12C", "self-cleavage": 0.1}, {"variant": "G34C U12A", "self-cleavage": 0.1}, {"variant": "G34C U12G", "self-cleavage": 0.08}, {"variant": "G35C U24C", "self-cleavage": 0.05}, {"variant": "G35C U24G", "self-cleavage": 0.01}, {"variant": "G35C U24A", "self-cleavage": 0.06}, {"variant": "G34U U12A", "self-cleavage": 0.14}, {"variant": "G34U U12C", "self-cleavage": 0.14}, {"variant": "G34U U12G", "self-cleavage": 0.05}, {"variant": "G34C G51U", "self-cleavage": 0.06}, {"variant": "G34C G51C", "self-cleavage": 0.06}, {"variant": "G34C G51A", "self-cleavage": 0.1}, {"variant": "A36C C14A", "self-cleavage": 0.06}, {"variant": "A36C C14G", "self-cleavage": 0.06}, {"variant": "A36C C14U", "self-cleavage": 0.09}, {"variant": "G35C", "self-cleavage": 0.72}, {"variant": "G35U", "self-cleavage": 0.9}, {"variant": "G35A", "self-cleavage": 0.9}, {"variant": "G35C U18A", "self-cleavage": 0.84}, {"variant": "G35C U18G", "self-cleavage": 0.77}, {"variant": "G35C U18C", "self-cleavage": 0.56}, {"variant": "G35U U24C", "self-cleavage": 0.08}, {"variant": "G35U U24G", "self-cleavage": 0.03}, {"variant": "G35U U24A", "self-cleavage": 0.2}, {"variant": "G34U U37A", "self-cleavage": 0.79}, {"variant": "G34U U37C", "self-cleavage": 0.84}, {"variant": "G34U U37G", "self-cleavage": 0.87}, {"variant": "A36C C33A", "self-cleavage": 0.06}, {"variant": "A36C C33G", "self-cleavage": 0.04}, {"variant": "A36C C33U", "self-cleavage": 0.13}, {"variant": "G34A G49U", "self-cleavage": 0.1}, {"variant": "G34A G49A", "self-cleavage": 0.13}, {"variant": "G34A G49C", "self-cleavage": 0.07}, {"variant": "G34U G53A", "self-cleavage": 0.27}, {"variant": "G34U G53C", "self-cleavage": 0.05}, {"variant": "G34U G53U", "self-cleavage": 0.11}, {"variant": "A36C C27U", "self-cleavage": 0.09}, {"variant": "A36C C27G", "self-cleavage": 0.05}, {"variant": "A36C C27A", "self-cleavage": 0.07}, {"variant": "G34A G53C", "self-cleavage": 0.05}, {"variant": "G34A G53U", "self-cleavage": 0.13}, {"variant": "G34A G53A", "self-cleavage": 0.49}, {"variant": "G35U U43C", "self-cleavage": 0.21}, {"variant": "G35U U43A", "self-cleavage": 0.44}, {"variant": "G35U U43G", "self-cleavage": 0.12}, {"variant": "G35A G49C", "self-cleavage": 0.07}, {"variant": "G35A G49U", "self-cleavage": 0.16}, {"variant": "G35A G49A", "self-cleavage": 0.18}, {"variant": "G35U G47U", "self-cleavage": 0.14}, {"variant": "G35U G47C", "self-cleavage": 0.07}, {"variant": "G35U G47A", "self-cleavage": 0.15}, {"variant": "G34U U18A", "self-cleavage": 0.64}, {"variant": "G34U U18G", "self-cleavage": 0.58}, {"variant": "G34U U18C", "self-cleavage": 0.31}, {"variant": "A36C A7G", "self-cleavage": 0.11}, {"variant": "A36C A7C", "self-cleavage": 0.05}, {"variant": "A36C A7U", "self-cleavage": 0.05}, {"variant": "G34A U24A", "self-cleavage": 0.18}, {"variant": "G34A U24G", "self-cleavage": 0.03}, {"variant": "G34A U24C", "self-cleavage": 0.06}, {"variant": "G35A G50A", "self-cleavage": 0.35}, {"variant": "G35A G50U", "self-cleavage": 0.9}, {"variant": "G35A G50C", "self-cleavage": 0.78}, {"variant": "A36C A39C", "self-cleavage": 0.15}, {"variant": "A36C A39U", "self-cleavage": 0.15}, {"variant": "A36C A39G", "self-cleavage": 0.2}, {"variant": "G34A G51C", "self-cleavage": 0.06}, {"variant": "G34A G51A", "self-cleavage": 0.15}, {"variant": "G34A G51U", "self-cleavage": 0.1}, {"variant": "G35U G53A", "self-cleavage": 0.62}, {"variant": "G35U G53U", "self-cleavage": 0.17}, {"variant": "G35U G53C", "self-cleavage": 0.07}, {"variant": "A36C A8G", "self-cleavage": 0.14}, {"variant": "A36C A8U", "self-cleavage": 0.09}, {"variant": "A36C A8C", "self-cleavage": 0.06}, {"variant": "G34U G44A", "self-cleavage": 0.55}, {"variant": "G34U G44U", "self-cleavage": 0.5}, {"variant": "G34U G44C", "self-cleavage": 0.41}, {"variant": "G35U G49U", "self-cleavage": 0.1}, {"variant": "G35U G49C", "self-cleavage": 0.06}, {"variant": "G35U G49A", "self-cleavage": 0.11}, {"variant": "G35A U37A", "self-cleavage": 1.05}, {"variant": "G35A U37C", "self-cleavage": 0.92}, {"variant": "G35A U37G", "self-cleavage": 0.89}, {"variant": "G35C G45U", "self-cleavage": 0.05}, {"variant": "G35C G45C", "self-cleavage": 0.07}, {"variant": "G35C G45A", "self-cleavage": 0.05}, {"variant": "G34U G35C", "self-cleavage": 0.31}, {"variant": "G34U G35A", "self-cleavage": 0.6}, {"variant": "G34U G35U", "self-cleavage": 0.52}, {"variant": "G35U G51U", "self-cleavage": 0.15}, {"variant": "G35U G51A", "self-cleavage": 0.25}, {"variant": "G35U G51C", "self-cleavage": 0.06}, {"variant": "G34U G47C", "self-cleavage": 0.05}, {"variant": "G34U G47U", "self-cleavage": 0.1}, {"variant": "G34U G47A", "self-cleavage": 0.09}, {"variant": "G35A U43G", "self-cleavage": 0.12}, {"variant": "G35A U43C", "self-cleavage": 0.41}, {"variant": "G35A U43A", "self-cleavage": 0.46}, {"variant": "G34U", "self-cleavage": 0.82}, {"variant": "G34C", "self-cleavage": 0.71}, {"variant": "A36C C26U", "self-cleavage": 0.12}, {"variant": "A36C C26A", "self-cleavage": 0.03}, {"variant": "A36C C26G", "self-cleavage": 0.06}, {"variant": "G34C U37C", "self-cleavage": 0.65}, {"variant": "G34C U37A", "self-cleavage": 0.6}, {"variant": "G34C U37G", "self-cleavage": 0.66}, {"variant": "G34C G48C", "self-cleavage": 0.05}, {"variant": "G34C G48U", "self-cleavage": 0.05}, {"variant": "G34C G48A", "self-cleavage": 0.06}, {"variant": "A36C C25A", "self-cleavage": 0.06}, {"variant": "A36C C25U", "self-cleavage": 0.1}, {"variant": "A36C C25G", "self-cleavage": 0.04}, {"variant": "G35C G48U", "self-cleavage": 0.04}, {"variant": "G35C G48A", "self-cleavage": 0.05}, {"variant": "G35C G48C", "self-cleavage": 0.04}, {"variant": "G35A G51C", "self-cleavage": 0.07}, {"variant": "G35A G51A", "self-cleavage": 0.25}, {"variant": "G35A G51U", "self-cleavage": 0.12}, {"variant": "G35A G44U", "self-cleavage": 0.71}, {"variant": "G35A G44A", "self-cleavage": 0.8}, {"variant": "G35A G44C", "self-cleavage": 0.76}, {"variant": "G35C G47U", "self-cleavage": 0.05}, {"variant": "G35C G47C", "self-cleavage": 0.05}, {"variant": "G35C G47A", "self-cleavage": 0.05}, {"variant": "G34U G48C", "self-cleavage": 0.07}, {"variant": "G34U G48A", "self-cleavage": 0.07}, {"variant": "G34U G48U", "self-cleavage": 0.05}, {"variant": "G35A G45C", "self-cleavage": 0.06}, {"variant": "G35A G45A", "self-cleavage": 0.31}, {"variant": "G35A G45U", "self-cleavage": 0.15}, {"variant": "G35C G50C", "self-cleavage": 0.1}, {"variant": "G35C G50U", "self-cleavage": 0.17}, {"variant": "G35C G50A", "self-cleavage": 0.24}, {"variant": "A36C C21U", "self-cleavage": 0.46}, {"variant": "A36C C21G", "self-cleavage": 0.05}, {"variant": "A36C C21A", "self-cleavage": 0.54}, {"variant": "A36C C15U", "self-cleavage": 0.12}, {"variant": "A36C C15G", "self-cleavage": 0.25}, {"variant": "A36C C15A", "self-cleavage": 0.24}, {"variant": "G35C U37C", "self-cleavage": 0.94}, {"variant": "G35C U37G", "self-cleavage": 0.9}, {"variant": "G35C U37A", "self-cleavage": 0.93}, {"variant": "G34A U12C", "self-cleavage": 0.19}, {"variant": "G34A U12A", "self-cleavage": 0.23}, {"variant": "G34A U12G", "self-cleavage": 0.07}, {"variant": "G34C G49U", "self-cleavage": 0.07}, {"variant": "G34C G49A", "self-cleavage": 0.06}, {"variant": "G34C G49C", "self-cleavage": 0.06}, {"variant": "G35U G44U", "self-cleavage": 0.74}, {"variant": "G35U G44A", "self-cleavage": 0.88}, {"variant": "G35U G44C", "self-cleavage": 0.74}, {"variant": "G35U U12A", "self-cleavage": 0.47}, {"variant": "G35U U12G", "self-cleavage": 0.08}, {"variant": "G35U U12C", "self-cleavage": 0.37}, {"variant": "G35C G49A", "self-cleavage": 0.05}, {"variant": "G35C G49U", "self-cleavage": 0.05}, {"variant": "G35C G49C", "self-cleavage": 0.05}, {"variant": "G35C G51U", "self-cleavage": 0.06}, {"variant": "G35C G51A", "self-cleavage": 0.09}, {"variant": "G35C G51C", "self-cleavage": 0.05}, {"variant": "A36C C31U", "self-cleavage": 0.1}, {"variant": "A36C C31A", "self-cleavage": 0.03}, {"variant": "A36C C31G", "self-cleavage": 0.04}]}]}
